From ChEMBL document CHEMBL4346654 (Eur J Med Chem, 2019)
Values after ≈ are worked out from the molar mass of the structure shown.

Legend:
[1] = system: Staphylococcus aureus; assay: Antibacterial activity against MLS-resistant Staphylococcus aureus PU 32 expressing inducible ermA gene assessed as reduction in microbial growth by CLSI based two-fold broth dilution method; assay type: functional
[2] = system: Streptococcus pneumoniae; assay: Antibacterial activity against erythromycin-susceptible Streptococcus pneumoniae ATCC49619 assessed as reduction in microbial growth by CLSI based two-fold broth dilution method; assay type: functional
[3] = system: Streptococcus pneumoniae; assay: Bactericidal activity against erythromycin-susceptible Streptococcus pneumoniae ATCC49619 pretreated followed by subculture in absence of compound measured after 24 hrs; assay type: functional
How it was run: (§1)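 Isolates were identified by 16S rDNA sequencing. MIC was determined by CLSI-recommended two-fold broth dilution. For MBC, samples from 1–8 fold MIC were transferred to culture medium and subcultured for 24 h without antibiotic.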

[4] = system: Haemophilus influenzae; assay: Antibacterial activity against azithromycin-susceptible Haemophilus influenzae ATCC 49247 assessed as reduction in microbial growth by CLSI based two-fold broth dilution method; assay type: functional
[5] = system: Streptococcus pneumoniae; assay: Selectivity ratio of MBC to MIC for erythromycin-susceptible Streptococcus pneumoniae ATCC49619; assay type: functional; how it was run: as §1
[6] = system: Streptococcus pneumoniae; assay: Antibacterial activity against Streptococcus pneumoniae 07P390 expressing constitutive ermB gene assessed as reduction in microbial growth by CLSI based two-fold broth dilution method; assay type: functional
[7] = system: Streptococcus pneumoniae; assay: Antibacterial activity against penicillin-susceptible Streptococcus pneumoniae PU 09 expressing mef gene assessed as reduction in microbial growth by CLSI based two-fold broth dilution method; assay type: functional
[8] = system: Streptococcus pneumoniae; assay: Bactericidal activity against penicillin-susceptible Streptococcus pneumoniae PU 09 expressing mef gene pretreated followed by subculture in absence of compound measured after 24 hrs; assay type: functional; how it was run: as §1
[9] = system: Streptococcus pneumoniae; assay: Selectivity ratio of MBC to MIC for penicillin-susceptible Streptococcus pneumoniae PU 09 expressing mef gene; assay type: functional; how it was run: as §1
[10] = system: Streptococcus pneumoniae; assay: Bactericidal activity against Streptococcus pneumoniae 07P390 expressing constitutive ermB gene pretreated followed by subculture in absence of compound measured after 24 hrs; assay type: functional; how it was run: as §1
[11] = system: Streptococcus pneumoniae; assay: Selectivity ratio of MBC to MIC for Streptococcus pneumoniae 07P390 expressing constitutive ermB gene; assay type: functional; how it was run: as §1
[12] = system: Haemophilus influenzae; assay: Bactericidal activity against azithromycin-susceptible Haemophilus influenzae ATCC 49247 pretreated followed by subculture in absence of compound measured after 24 hrs; assay type: functional; how it was run: as §1
[13] = system: Haemophilus influenzae; assay: Selectivity ratio of MBC to MIC for azithromycin-susceptible Haemophilus influenzae ATCC 49247; assay type: functional; how it was run: as §1
[14] = system: Streptococcus pyogenes; assay: Antibacterial activity against MLS-resistant Streptococcus pyogenes 01-968 expressing inducible ermB gene assessed as reduction in microbial growth by CLSI based two-fold broth dilution method; assay type: functional
[15] = system: Streptococcus pyogenes; assay: Bactericidal activity against MLS-resistant Streptococcus pyogenes 01-968 expressing inducible ermB gene pretreated followed by subculture in absence of compound measured after 24 hrs; assay type: functional
How it was run: (§2)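 MBC assay. Following MIC determination by CLSI standard two-fold broth dilution, samples at 1–8 fold MIC were transferred to fresh culture medium. They were subcultured for 24 h without antibiotic. Isolates were identified by 16S rDNA sequencing. S. aureus ATCC 29213 was used as a control strain.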

[16] = system: Streptococcus pyogenes; assay: Selectivity ratio of MBC to MIC for MLS-resistant Streptococcus pyogenes 01-968 expressing inducible ermB gene; assay type: functional
How it was run: (§3)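 MBC/MIC ratio. MIC was measured by CLSI standard two-fold broth dilution. MBC was measured by transferring samples at 1–8 fold MIC to culture medium and subculturing for 24 h without antibiotic. Isolates were identified by 16S rDNA sequencing.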

[17] = system: Staphylococcus aureus; assay: Bactericidal activity against MLS/methicillin-resistant Staphylococcus aureus PU 32 expressing inducible ermA gene pretreated followed by subculture in absence of compound measured after 24 hrs; assay type: functional; how it was run: as §2
[18] = system: Staphylococcus aureus; assay: Selectivity ratio of MBC to MIC for MLS/methicillin-resistant Staphylococcus aureus PU 32 expressing inducible ermA gene; assay type: functional; how it was run: as §3
[19] = system: Staphylococcus aureus; assay: Antibacterial activity against MLS-resistant Staphylococcus aureus PU 20 expressing constitutive ermC gene assessed as reduction in microbial growth by CLSI based two-fold broth dilution method; assay type: functional
[20] = system: Staphylococcus aureus; assay: Bactericidal activity against MLS-resistant Staphylococcus aureus PU 20 expressing constitutive ermC gene pretreated followed by subculture in absence of compound measured after 24 hrs; assay type: functional; how it was run: as §2
[21] = system: Staphylococcus aureus; assay: Selectivity ratio of MBC to MIC for MLS-resistant Staphylococcus aureus PU 20 expressing constitutive ermC gene; assay type: functional; how it was run: as §3
[22] = system: Streptococcus pyogenes; assay: Antibacterial activity against MLS-resistant Streptococcus pyogenes 12-206 expressing constitutive ermA gene assessed as reduction in microbial growth by CLSI based two-fold broth dilution method; assay type: functional
[23] = system: Streptococcus pyogenes; assay: Bactericidal activity against MLS-resistant Streptococcus pyogenes 12-206 expressing constitutive ermA gene pretreated followed by subculture in absence of compound measured after 24 hrs; assay type: functional; how it was run: as §2
[24] = system: Streptococcus pyogenes; assay: Selectivity ratio of MBC to MIC for MLS-resistant Streptococcus pyogenes 12-206 expressing constitutive ermA gene; assay type: functional; how it was run: as §3
[25] = system: Streptococcus pyogenes; assay: Antibacterial activity against Streptococcus pyogenes 12-207 expressing mef gene assessed as reduction in microbial growth by CLSI based two-fold broth dilution method; assay type: functional
[26] = system: Streptococcus pyogenes; assay: Bactericidal activity against Streptococcus pyogenes 12-207 expressing mef gene pretreated followed by subculture in absence of compound measured after 24 hrs; assay type: functional; how it was run: as §1
[27] = system: Streptococcus pyogenes; assay: Selectivity ratio of MBC to MIC for Streptococcus pyogenes 12-207 expressing mef gene; assay type: functional; how it was run: as §1
[28] = system: Moraxella catarrhalis; assay: Antibacterial activity against erythromycin-susceptible Moraxella catarrhalis 13L332 assessed as reduction in microbial growth by CLSI based two-fold broth dilution method; assay type: functional
[29] = system: Moraxella catarrhalis; assay: Bactericidal activity against erythromycin-susceptible Moraxella catarrhalis 13L332 pretreated followed by subculture in absence of compound measured after 24 hrs; assay type: functional; how it was run: as §1
[30] = system: Moraxella catarrhalis; assay: Selectivity ratio of MBC to MIC for erythromycin-susceptible Moraxella catarrhalis 13L332; assay type: functional; how it was run: as §1
[31] = AUCinfinity in Sprague-Dawley rat at 20 mg/kg, po after 0.25 to 24 hrs by LC-MS/MS analysis; assay type: ADME, organism-based; set-up: dose 20 mg/kg, time infinity, route oral; conditions: Sprague-Dawley, in vivo
How it was run: (§4)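 Male SD rats were given a single 20 mg/Kg oral dose. Blood was sampled at 0.25, 0.5, 1, 2, 4, 6, 8 and 24 h and centrifuged at 2500 g for 5 min at 4 °C. Drug levels were quantified by LC-MS/MS. t1/2, Cmax, Tmax, CL, MRT and AUC were calculated from the concentration–time data.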

[32] = AUC (0 to t) in Sprague-Dawley rat at 20 mg/kg, po after 0.25 to 24 hrs by LC-MS/MS analysis; assay type: ADME, organism-based; set-up: time upper 24 hr, dose 20 mg/kg, time lower 0.25 hr, route oral; conditions: in vivo; how it was run: as §4
[33] = Systemic plasma clearance in Sprague-Dawley rat at 20 mg/kg, po after 0.25 to 24 hrs by LC-MS/MS analysis; assay type: ADME, organism-based; how it was run: as §4
[34] = Half life in Sprague-Dawley rat at 20 mg/kg, po after 0.25 to 24 hrs by LC-MS/MS analysis; assay type: ADME, organism-based; conditions: in vivo; how it was run: as §4
[35] = MRT in Sprague-Dawley rat at 20 mg/kg, po after 0.25 to 24 hrs by LC-MS/MS analysis; assay type: ADME, organism-based; conditions: in vivo; how it was run: as §4
[36] = Tmax in Sprague-Dawley rat at 20 mg/kg, po after 0.25 to 24 hrs by LC-MS/MS analysis; assay type: ADME, organism-based; conditions: in vivo; how it was run: as §4
[37] = Cmax in Sprague-Dawley rat at 20 mg/kg, po after 0.25 to 24 hrs by LC-MS/MS analysis; assay type: ADME, organism-based; set-up: dose 20 mg/kg, route oral; conditions: in vivo; how it was run: as §4
[38] = biological target: Cytochrome P450 3A4 (Homo sapiens, UniProt P08684); assay: Inhibition of CYP3A4 in human liver microsomes assessed as reduction in metabolite formation using midazolam as substrate incubated for 10 mins in presence of NADPH by HPLC based mass spectrometric method; assay type: ADME
Chain of Cytochrome P450 3A4 (P08684 whole entry): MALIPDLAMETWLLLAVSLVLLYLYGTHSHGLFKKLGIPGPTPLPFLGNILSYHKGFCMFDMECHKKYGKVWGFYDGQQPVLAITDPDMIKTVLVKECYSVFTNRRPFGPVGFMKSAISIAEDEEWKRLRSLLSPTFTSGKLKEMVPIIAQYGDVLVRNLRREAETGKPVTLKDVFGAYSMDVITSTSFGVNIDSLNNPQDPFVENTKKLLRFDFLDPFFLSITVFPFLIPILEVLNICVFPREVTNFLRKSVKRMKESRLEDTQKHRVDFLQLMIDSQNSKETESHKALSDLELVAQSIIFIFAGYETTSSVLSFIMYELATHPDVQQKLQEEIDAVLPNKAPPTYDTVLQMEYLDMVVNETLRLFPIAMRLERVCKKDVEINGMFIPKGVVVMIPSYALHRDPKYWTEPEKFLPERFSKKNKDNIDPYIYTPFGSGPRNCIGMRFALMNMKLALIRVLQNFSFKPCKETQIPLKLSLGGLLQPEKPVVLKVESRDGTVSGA
How it was run: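 Human liver microsome CYP3A4 with midazolam substrate in 0.1 M potassium phosphate buffer was prewarmed at 37 °C for 5 min. Compound and 25 mM NADPH solution (stock) were added, then incubated at 37 °C for 10 min. Ketoconazole served as the positive inhibitor. Metabolite was measured by UPLC–triple quadrupole MS as the metabolite/internal standard peak area ratio, and IC50 was derived by curve fitting.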

[39] = system: Rattus norvegicus; assay: Ratio of test compound half life to telithromycin half life in Sprague-Dawley rat at 20 mg/kg, po after 0.25 to 24 hrs by LC-MS/MS analysis; assay type: ADME, organism-based; conditions: in vivo
[40] = Ratio of test compound MRT to telithromycin MRT in Sprague-Dawley rat at 20 mg/kg, po after 0.25 to 24 hrs by LC-MS/MS analysis; assay type: ADME, organism-based; conditions: in vivo

Row | Compound | MIC [1] [µg/mL] | MIC [2] [µg/mL] | MBC [3] [µg/mL] | MIC [4] [µg/mL] | Selectivity ratio [5] | MIC [6] [µg/mL] | MIC [7] [µg/mL] | MBC [8] [µg/mL] | Selectivity ratio [9] | MBC [10] [µg/mL] | Selectivity ratio [11] | MBC [12] [µg/mL] | Selectivity ratio [13] | MIC [14] [µg/mL] | MBC [15] [µg/mL] | Selectivity ratio [16] | MBC [17] [µg/mL] | Selectivity ratio [18] | MIC [19] [µg/mL] | MIC [22] [µg/mL] | further results
1 | CC[C@H]1OC(=O)[C@@](C)(F)C(=O)[C@H](C)[C@@H](O[C@@H]2O[C@H](C)C[C@H](N(C)C)[C@H]2O)[C@](C)(OC)C[C@@H](C)/C(=N\OCC#Cc2ccc3c(c2)c(=O)c(C(=O)O)cn3C2CC2)[C@H](C)[C@H]2OC(=O)O[C@@]21C | 1 | 0.25 | 0.5 (≈ 0.548 µM) | 8 | 2 | 4 | 2 | 4 (≈ 4.39 µM) | 2 | 32 (≈ 35.1 µM) | 8 | 16 (≈ 17.5 µM) | 2 | 0.25 | 2 (≈ 2.19 µM) | 8 | 4 (≈ 4.39 µM) | 4 | 32 |  | MBC [20]: 128 µg/mL (≈ 140 µM); Selectivity ratio [21]: 4
2 | CC[C@H]1OC(=O)[C@H](C)C(=O)[C@H](C)[C@@H](O[C@@H]2O[C@H](C)C[C@H](N(C)C)[C@H]2O)[C@](C)(OC)C[C@@H](C)C(=O)[C@H](C)[C@H]2N(CCCCn3cnc(-c4cccnc4)c3)C(=O)O[C@]12C [TELITHROMYCIN] | 0.125 to 0.25 |  |  | 4 | 1 - 4 | 0.016 to 0.125 | 0.25 to 0.5 | 0.5 to 4 (≈ 0.616 to 4.93 µM) | 2 - 8 | 0.125 to 1 (≈ 0.154 to 1.23 µM) | >=8 | 16 (≈ 19.7 µM) | 4 |  | 0.016 to 0.125 (≈ 0.0197 to 0.154 µM) | >=4 - 8 | ≥ 1 | >=4 - 8 | > 256 | 0.031 | MBC [23]: > 0.25 µg/mL; Selectivity ratio [24]: >8; MIC [25]: 0.25 µg/mL; MBC [26]: 1 µg/mL (≈ 1.23 µM); Selectivity ratio [27]: 4; MIC [28]: 0.25 µg/mL; MBC [29]: > 2 µg/mL; Selectivity ratio [30]: >8; AUC(0-inf) [31]: 927 ng·h/mL; AUC(0-t) [32]: 897 ng·h/mL; CL/F [33]: 363 mL/min/kg; half-life [34]: 1.22 h; MRT [35]: 3.27 h; Tmax [36]: 2 h; Cmax [37]: 204 ng/mL; IC50 [38]: 11.8 µM
3 | CC[C@H]1OC(=O)[C@@](C)(F)C(=O)[C@H](C)[C@@H](O[C@@H]2O[C@H](C)C[C@H](N(C)C)[C@H]2O)[C@](C)(OC/C=C/c2ccc3c(c2)c(=O)c(C(N)=O)cn3C2CC2)C[C@@H](C)/C(=N\OC)[C@H](C)[C@H]2OC(=O)O[C@@]21C | 0.25 | ≤ 0.008 | ≤ 0.008 | 16 |  | ≤ 0.008 | 0.5 | 0.5 (≈ 0.548 µM) | 1 | > 0.062 | >8 | 32 (≈ 35 µM) | 2 | ≤ 0.002 | > 0.016 | >8 | > 2 | >8 | > 256 | 0.016 | MBC [23]: > 0.125 µg/mL; Selectivity ratio [24]: >8; MIC [25]: 0.062 µg/mL; MBC [26]: 0.125 µg/mL (≈ 0.137 µM); Selectivity ratio [27]: 2; MIC [28]: 0.5 µg/mL; MBC [29]: 4 µg/mL (≈ 4.38 µM); Selectivity ratio [30]: 8; AUC(0-inf) [31]: 4770 ng·h/mL; AUC(0-t) [32]: 4600 ng·h/mL; CL/F [33]: 80.8 mL/min/kg; half-life [34]: 4.34 h; MRT [35]: 8.32 h; Tmax [36]: 6.67 h; Cmax [37]: 369 ng/mL; IC50 [38]: 14.9 µM; Ratio [39]: 2.5 to 3.6; Ratio [40]: 2.3 to 2.6
